From ChEMBL document CHEMBL1134233, “Synthesis of phenylglycine derivatives as potent and selective antagonists of group III metabotropic glutamate receptors” (2001)

How the values were obtained:
[1] = Antagonist activity at Group III Metabotropic glutamate receptor in rat spinal cord in the presence of (S)AP4 at 100 uM as agonist challenge; assay type: functional
How it was run: (§1)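 Neonatal rat spinal cord, one-point assay run in triplicate. A single antagonist concentration was tested against a single agonist-evoked response, expressed as percent antagonism. The agonist was (2R,4R)-APDC for group II and (S)-AP4 for group III.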

[2] = Antagonist activity at Group III Metabotropic glutamate receptor in rat spinal cord; assay type: functional
How it was run: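 Neonatal rat spinal cord preparation. Concentration–response curves to the group III agonist (S)-AP4 were constructed with and without the antagonist, and an apparent KD was derived from the curve shift.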

[3] = Antagonist activity at Group III Metabotropic glutamate receptor in rat spinal cord; Not effective at 50 uM; assay type: functional
[4] = Antagonist activity at Group II Metabotropic glutamate receptor in rat spinal cord; assay type: functional
How it was run: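 Neonatal rat spinal cord preparation. Concentration–response curves to (1S,3S)-ACPD or (2R,4R)-APDC were built with and without antagonist to give an apparent K_D. For weak antagonists, a single antagonist concentration was tested against a single agonist-induced response in triplicate and reported as % antagonism.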

[5] = Antagonist activity at Group I Metabotropic glutamate receptor in rat spinal cord in the presence of (1S,3R)APCD at 1 mM as agonist challenge
[6] = Antagonist activity at Group I Metabotropic glutamate receptor in rat spinal cord; Not effective at 1 mM; assay type: functional
[7] = Antagonist activity at Group I Metabotropic glutamate receptor in rat spinal cord; assay type: functional
[8] = Antagonist activity at Group III Metabotropic glutamate receptor in rat spinal cord; Not effective at 1 mM; assay type: functional
[9] = Antagonist activity at Group II Metabotropic glutamate receptor in rat spinal cord in the presence of (2R,4R)APDC at 1 uM as agonist challenge; assay type: functional; how it was run: as §1

Row | SMILES | KDs [2] [µM] | KDs [4] [µM] | other results
1 | CCOP(=O)(O)c1ccc(C(C)(N)C(=O)O)cc1OC (centres undefined) | – | – | KDs [1]: 13 µM
2 | Cc1cc(C(C)(N)C(=O)O)ccc1P(=O)(O)O (centres undefined) | 5.5 | – | –
3 | COc1cc(C(N)(C(=O)O)C2CC2)ccc1P(=O)(O)O (centres undefined) | – | – | KDs [3]: No effect
4 | NC(C(=O)O)(c1ccc(P(=O)(O)O)cc1)C1CC1 (centres undefined) | 1.7 | 53 | Inhibition [5]: 70%
5 | Cc1cc(P(=O)(O)O)ccc1C(C)(N)C(=O)O (centres undefined) | 180 | – | –
6 | CC(N)(C(=O)O)c1ccc(P(=O)(O)O)cc1 (centres undefined) | 9.2 | 113 | KDs [6]: No effect
7 | CC(N)(C(=O)O)c1ccc(P(=O)(O)O)c(Cl)c1 (centres undefined) | 6.8 | 726 | KDs [6]: No effect
8 | CC(N)(C(=O)O)c1ccc(C(=O)O)cc1 (centres undefined) | 227 | 479 | KDs [7]: 144 µM
9 | CC(N)(C(=O)O)c1cccc(CP(=O)(O)O)c1 (centres undefined) | – | – | KDs [8]: No effect
10 | COc1cc(C(C)(N)C(=O)O)ccc1P(=O)(O)O (centres undefined) | – | – | KDs [9]: 51 µM; KDs [1]: 4.8 µM
